Laboratory results from ChEMBL document CHEMBL3352115, “Discovery of APD334: Design of a Clinical Stage Functional Antagonist of the Sphingosine-1-phosphate-1 Receptor” (ACS Med Chem Lett, 2014).
Calls of active or inactive are those of the source. No cut-off for these calls is given here.

Legend:
[1] = Oral bioavailability in rat; type: ADME, organism-based; details: in vivo
Cytochrome P450 1A2 = Cytochrome P450 1A2 (Homo sapiens, UniProt P05177); assay: Inhibition of CYP1A2 (unknown origin); type: ADME
Chain of Cytochrome P450 1A2 (P05177 whole entry): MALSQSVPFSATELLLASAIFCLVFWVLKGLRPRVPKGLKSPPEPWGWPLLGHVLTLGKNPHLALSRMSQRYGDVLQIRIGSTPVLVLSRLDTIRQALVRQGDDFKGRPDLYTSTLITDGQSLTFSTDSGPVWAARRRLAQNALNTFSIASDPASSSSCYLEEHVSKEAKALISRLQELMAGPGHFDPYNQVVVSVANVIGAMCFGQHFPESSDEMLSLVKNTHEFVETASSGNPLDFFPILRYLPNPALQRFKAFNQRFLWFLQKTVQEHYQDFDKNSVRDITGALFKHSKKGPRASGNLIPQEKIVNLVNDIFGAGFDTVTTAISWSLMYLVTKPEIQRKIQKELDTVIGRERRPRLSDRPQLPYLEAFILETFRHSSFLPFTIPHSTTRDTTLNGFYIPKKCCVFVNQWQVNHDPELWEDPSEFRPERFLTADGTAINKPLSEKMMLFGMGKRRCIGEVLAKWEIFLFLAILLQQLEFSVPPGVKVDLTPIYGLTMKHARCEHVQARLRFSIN

Canis familiaris [2] = assay: Effect on heart rate in telemeterized dog up to 40 mg/kg; type: ADME, organism-based, Canis lupus familiaris; set-up: dose 40 mg/kg; details: in vivo
Summary of the method: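 Telemeterized dogs dosed at levels up to 40 mg/kg; pulse pressure, heart rate, body temperature and ECG parameters monitored.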

[3] = target: Sphingosine 1-phosphate receptor 1 (Mus musculus) (UniProt O08530); assay: Agonist activity at mouse S1P1 receptor assessed as cAMP accumulation by HTRF assay relative to S1P; type: functional
Chain of Sphingosine 1-phosphate receptor 1 (Mus musculus) (O08530 whole entry): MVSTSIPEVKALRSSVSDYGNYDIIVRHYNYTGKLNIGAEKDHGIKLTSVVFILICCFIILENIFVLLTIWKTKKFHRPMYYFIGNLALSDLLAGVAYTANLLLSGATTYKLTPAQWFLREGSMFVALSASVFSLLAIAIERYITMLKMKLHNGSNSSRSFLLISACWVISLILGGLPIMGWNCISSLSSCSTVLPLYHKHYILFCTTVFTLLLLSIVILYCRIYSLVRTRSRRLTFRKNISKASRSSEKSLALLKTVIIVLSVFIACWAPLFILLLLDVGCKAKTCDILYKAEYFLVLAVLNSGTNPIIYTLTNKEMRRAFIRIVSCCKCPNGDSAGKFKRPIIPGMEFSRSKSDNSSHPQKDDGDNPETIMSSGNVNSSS
Summary of the method: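 HTRF cyclase (cAMP) functional assay at S1P1 of each species; EC50 taken as mean of three or more replicates; efficacy given as % agonism relative to S1P.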

Salmonella typhimurium = assay: Genotoxicity in Salmonella typhimurium in absence of rat liver S9 fraction by Ames bacterial reverse mutation assay; type: toxicity, organism-based; details: salmonella enterica subsp. enterica serovar typhimurium
[4] = Half life in rat liver microsomes; type: ADME
Summary of the method: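 Stability on incubation with liver microsomes of each species; half-life reported.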

Mus musculus = assay: Reduction in lymphocyte infiltration in C57Bl/6 mouse experimental autoimmune encephalomyelitis model of multiple sclerosis at 3 mg/kg dosed once daily beginning on day 18 and continued to day 37 by immunofluorescent staining method; type: functional, organism-based; set-up: dose 3 mg/kg
Summary of the method: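 Therapeutic EAE in female C57Bl/6 mice, dosing from day 18; spinal cord and brain collected day 37; cerebellum sections immunostained for CD45 and CD3 with DAPI counterstain; inflammatory foci and infiltrating lymphocytes assessed.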

[5] = Cmax in rat at 1 mg/kg, iv or 1 mg/kg, po; type: ADME, organism-based; details: in vivo
Canis familiaris [6] = assay: Systemic clearance in dog at 1 mg/kg, iv relative to liver blood flow; type: ADME, organism-based, Canis lupus familiaris; set-up: dose 1 mg/kg, route intravenous; details: in vivo
Rattus norvegicus [7] = assay: Induction of body weight regain in Lewis rat collagen-induced arthritis model at 1 mg/kg, po qd measured on day 17 (reference value: 160.3 +/- 2.3 g); type: functional
[8] = target: Sphingosine 1-phosphate receptor 5 (Homo sapiens) (UniProt Q9H228); assay: Agonist activity at human S1P5 receptor by beta-arrestin recruitment assay relative to S1P
Chain of Sphingosine 1-phosphate receptor 5 (Homo sapiens) (Q9H228 whole entry): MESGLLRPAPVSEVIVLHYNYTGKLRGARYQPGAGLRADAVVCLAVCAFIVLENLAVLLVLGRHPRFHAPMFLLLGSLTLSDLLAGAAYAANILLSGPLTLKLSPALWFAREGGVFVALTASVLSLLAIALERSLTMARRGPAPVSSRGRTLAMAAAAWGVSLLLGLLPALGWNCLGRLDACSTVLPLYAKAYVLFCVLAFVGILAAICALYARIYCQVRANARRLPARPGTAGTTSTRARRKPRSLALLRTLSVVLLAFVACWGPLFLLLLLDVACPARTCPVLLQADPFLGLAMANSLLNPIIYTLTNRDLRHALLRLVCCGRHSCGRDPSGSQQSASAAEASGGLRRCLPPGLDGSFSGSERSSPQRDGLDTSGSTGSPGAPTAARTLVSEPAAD

Rattus norvegicus [9] = assay: Reduction in ankle diameter in Lewis rat collagen-induced arthritis model at 1 mg/kg, po qd measured on day 17 (reference value: +/- inches); type: functional
Summary of the method: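 Female Lewis rats with collagen-induced arthritis, prophylactic daily oral dosing; ankle diameter (inches) and body weight recorded at day 17 end point; mean ± SEM.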

O=C(O)C[C@H]1CCc2c1[nH]c1ccc(OCc3ccc(C4CCCC4)c(C(F)(F)F)c3)cc21 [ETRASIMOD]
bioavailability [1]: 54% | IC50 (Cytochrome P450 1A2): > 50 µM | Activity (Canis familiaris [2]): Non-toxic | Emax [3]: 95% | Activity (Salmonella typhimurium): Non-toxic | half-life [4]: > 1 h | Activity (Mus musculus): Active | Cmax [5]: 218 ng/mL | CL (Canis familiaris [6]): 0.746% | Activity (Rattus norvegicus [7]): 178.6 g | Emax [8]: 73% | Activity (Rattus norvegicus [9]): 0.2803 inches
